Data: ChEMBL document CHEMBL5550188, “Detection of a Mitochondrial Fragmentation and Integrated Stress Response Using the Cell Painting Assay” (2024)
Active and inactive are the calls of the source. No cut-off for these calls is given here.

Key:
U2OS [1] = assay: Effect on glycolysis in human U2OS cells assessed as increase in ECAR level at highest concentration measured after 24 hrs by Seahorse analysis; format: functional, cell-based
Method in brief: (§1)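 Seahorse XFp Mito Stress Test on U-2OS, 2 × 10⁵ cells per well, seeded overnight. Assay medium was pH 7.4 DMEM with 2 mM GlutaMAX, 1 mM pyruvate and 25 mM glucose. For acute runs, compound was injected after 5 baseline reads, then 10 reads. Otherwise cells were pretreated 24 h. Then oligomycin A, FCCP and rotenone/antimycin A were added. OCR/ECAR were background-subtracted and normalized to the last baseline (100%). Mean ± SD, n = 3.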

U2OS [2] = assay: Induction of integrated stress response in human U2OS cells assessed as increase ATF4 mRNA level at 30 uM incubated for 24 hrs by RT-qPCR analysis; format: functional, cell-based
Method in brief: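 U-2OS at 1 × 10⁵/well in 6-well plates were grown 24 h to ~80% confluence, then treated 24 h versus DMSO. Total RNA (DNase-treated) was reverse-transcribed and ATF4 measured by SYBR Green qPCR. Expression was calculated by ΔΔCt against GAPDH, with DMSO set to 100%. Mean ± SD, n = 3.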

U2OS [3] = assay: Effect on mitochondrial membrane potential in human U2OS cells at 10 uM incubated for 24 hrs by TRME staining based analysis; format: functional, cell-based
Method in brief: (§2)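 U-2OS (5 × 10³/well) were treated 24 h, then given 20 μM FCCP or 0.5% DMSO controls for 10 min. Cells were stained 30 min at 37 °C with 1 μM TMRE plus Hoechst-33342 in complete DMEM, washed, and imaged live in 0.2% BSA/PBS at 10× (TMRE ex/em 549/575 nm).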

U2OS [4] = assay: Effect on oxidative phosphorylation in human U2OS cells at 30 uM incubated for 24 hrs by pathway over-representation analysis; format: functional, cell-based
Method in brief: (§3)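 U-2OS seeded at 1 × 10⁶ cells in T75 flasks, treated next day for 24 h at 37 °C versus DMSO. Cells were lysed by freeze–thaw, reduced with TCEP at 55 °C, alkylated with iodoacetamide, acetone-precipitated and trypsin-digested. Peptides were TMT-labelled, split into 10 fractions by high-pH C18, then run on nanoHPLC-MS/MS (orbitrap). Biological triplicates, with pathway over-representation analysis.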

U2OS [5] = assay: Effect on HIF1 signaling in human U2OS cells incubated for 24 hrs by pathway over-representation analysis; format: functional, cell-based; method in brief: as §3
U2OS [6] = assay: Effect on glycolysis in human U2OS cells assessed as increase in ECAR level at 10 to 30 uM of acute treatment by Seahorse analysis; format: functional, cell-based; conditions: dose 10-30 µM; method in brief: as §1
U2OS [7] = assay: Effect on mitochondrial respiration in human U2OS cells assessed as suppression of OCR level at 10 to 30 uM of acute treatment by Seahorse analysis; format: functional, cell-based; conditions: dose 10-30 µM; method in brief: as §1
U2OS [8] = assay: Induction of mitochondrial fragmentation in human U2OS cells assessed as puncta-like staining at 10 uM incubated for 20 hrs by Mito Tracker Deep Red dye based CPA assay; format: functional, cell-based
Method in brief: (§4)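 Cell Painting: U-2OS were seeded at 1600 cells/well, then dosed 4 h later for 20 h at 37 °C against a matched-% DMSO control. Live cells were stained 30 min with 100 nM MitoTracker Deep Red, then fixed in 3.7% formaldehyde and permeabilized with 0.1% Triton X-100. They were co-stained with phalloidin, concanavalin A, Hoechst, WGA and SYTO 14. Imaging was high-content, run as triplicate plates; features are Z-scores versus DMSO median/MAD.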

U2OS [9] = assay: Inhibition of cell confluence in human U2OS cells at 10 to 50 uM measured after 48 hrs by PI/caspase-3/7 Green dye based analysis; format: functional; conditions: dose 10-50 µM
Method in brief: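 U-2OS at 5000/well were incubated overnight, then given medium with compound or DMSO plus propidium iodide and CellEvent Caspase-3/7 Green. Cells were imaged hourly for 48 h by live-cell imaging. Phase confluence gave growth; red and green object confluence gave PI-positive cells and caspase-3/7 activity.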

U2OS [10] = assay: Induction of integrated stress response in human U2OS cells assessed as increase ATF4 level at 30 uM incubated for 24 hrs by Western blot analysis; format: functional, cell-based
Method in brief: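 U-2OS grown to 80% confluence in 6-well plates were treated 24 h at 37 °C versus DMSO. ATF4 was detected by immunoblotting, with vinculin as reference protein.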

U2OS [11] = assay: Induction of oxidative stress in human U2OS cells assessed as increase in mitochondrial superoxide level at 10 uM incubated for 1 hr by MitoSox Red staining based analysis; format: functional, cell-based
Method in brief: (§5)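 U-2OS at 15,000/well were preloaded 30 min with 5 μM MitoSOX Red plus Hoechst in plain DMEM. They were then treated 60 min in complete DMEM, fixed in 0.5% paraformaldehyde, and imaged at 10×. Integrated MitoSOX intensity per cell was normalized to DMSO (0%) and 10 μM CDNB (100%). Mean ± SD, n = 3.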

U2OS [12] = assay: Effect on mitochondrial respiration in human U2OS cells assessed as suppression of OCR level at 10 to 30 uM measured after 24 hrs by Seahorse analysis; format: functional, cell-based; conditions: dose 10-30 µM; method in brief: as §1
U2OS [13] = assay: Effect on mitochondrial dysfunction in human U2OS cells at 30 uM incubated for 24 hrs by pathway over-representation analysis; format: functional, cell-based; method in brief: as §3
HEK-293T = assay: Upregulation of HIF1 level in HEK293T cells transfected with HIF1/luc at 30 uM incubated for 24 hrs by Renilla luciferase base assay; format: functional, cell-based; conditions: Homo sapiens
Method in brief: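 HEK293T were co-transfected (Lipofectamine 2000) with a PGK1-HRE-driven destabilized firefly luciferase reporter and constitutive TK-Renilla. Cells were seeded at 2.5 × 10⁴/well, then treated 24 h the next day, with 100 μM CoCl₂ and 10 μM ML228 as controls. Dual-Glo readout: firefly was normalized to Renilla and expressed as fold induction over DMSO.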

U2OS [14] = assay: Induction of oxidative stress in human U2OS cells assessed as increase in mitochondrial superoxide level at 30 uM incubated for 1 hr by MitoSox Red staining based analysis; format: functional, cell-based; method in brief: as §5
U2OS [15] = assay: Effect on HIF1 signaling in human U2OS cells at 30 uM incubated for 24 hrs by pathway over-representation analysis; format: functional, cell-based; method in brief: as §3
U2OS [16] = assay: Effect on mitochondrial membrane potential in human U2OS cells at 30 uM incubated for 24 hrs by TRME staining based analysis; format: functional, cell-based; method in brief: as §2
U2OS [17] = assay: Induction of mitochondrial fragmentation in human U2OS cells assessed as puncta-like staining at 30 uM incubated for 20 hrs by Mito Tracker Deep Red dye based CPA assay; format: functional, cell-based; method in brief: as §4

Structure (SMILES) | Activity (U2OS [1]) | Activity (U2OS [2]) | Activity (U2OS [3]) | Activity (U2OS [4]) | Activity (U2OS [5]) | Activity (U2OS [6]) | Activity (U2OS [7]) | Activity (U2OS [8]) | inhibition (U2OS [9]) | Activity (U2OS [10]) | Activity (U2OS [11]) | Activity (U2OS [12]) | Activity (U2OS [13]) | Activity (HEK-293T) | Activity (U2OS [14]) | Activity (U2OS [15]) | Activity (U2OS [16]) | Activity (U2OS [17])
COc1cc(OC)c2c(c1Cl)OC1(CCC3(CC1C)OCCc1c3c3cc(C)ccc3n1Cc1ccccc1)C2=O (configuration not stated) | Active | Active | inactive | Active | inactive | inactive | inactive | Active | inactive | Active | Active | Active | Active |  |  |  |  | 
Cc1cccc(-c2[nH]c(C(C)(C)C)nc2-c2ccc3nccnc3c2)n1 | Active | Active |  | Active |  | inactive | inactive |  | inactive | Active |  | Active | Active | Active | Active | inactive | inactive | Active
